# “And” between values parts separate entries of the source, which are not always exact repeats. Identical values can stand only once. Square brackets hold non-standard residues; d marks the D form. Peptide text beside a SMILES is read from it. Orn(N5-OH,N5-Ac) = CC(=O)N(O)CCC[C@H](N)C(=O)O
# Tests used:
# L. monocytogenes EGD-e [1] = test: Growth assay in BHI with 2,2'-bipyridyl; type: cell-based, Listeria monocytogenes
# [2] = target: listerial CM Fc transporter FhuDBGC; settings: ref Jin et al., 2005, cited from earlier work
# L. monocytogenes EGD-e [3] = test: Iron nutrition tests on BHI agar with bipyridyl, EGD-e; type: cell-based, Listeria monocytogenes; settings: 50 uM Fc, EGD-e and all mutant strains
# E. coli FhuA = settings: ref Newton et al., 2010; cited from earlier work
# [4] = test system: L. monocytogenes EGD-e Δhup (ΔhupDGC); test: [59Fe]-Hn uptake by cells, Δhup; type: cell-based, Listeria monocytogenes
# L. monocytogenes EGD-e [5] = settings: aqueous buffers; ref Jin et al., 2005; cited from earlier work
# L. monocytogenes EGD-e [6] = test: [59Fe]-Hn binding to whole cells, EGD-e; parameters: species or system Listeria monocytogenes; settings: strain EGD-e; for Kd: read-out: Binding Kd, MOPS-L, on ice
# L. monocytogenes EGD-e [7] = test: [59Fe]-Hn uptake by cells, EGD-e; type: cell-based, Listeria monocytogenes; settings: for Km: read-out: Transport Km; for Km / Transport Vmax: 37°C
# HupD-6H (Lmo2431) = HupD-6H (Lmo2431) (Listeria monocytogenes, UniProt Q8Y4K7); test: Intrinsic Trp fluorescence quenching, ligand binding to purified 6H-HupD
# FhuD-6H (Lmo1959) = FhuD-6H (Lmo1959) (Listeria monocytogenes, UniProt Q8Y5U6); test: Intrinsic Trp fluorescence quenching, ligand binding to purified 6H-FhuD
# [8] = test system: L. monocytogenes EGD-e Δlmo2185 (Δhbp2); test: [59Fe]-Hn binding to whole cells, Δlmo2185; parameters: species or system Listeria monocytogenes
# Lmo2185 (Hbp2) = target: T1, Lmo2185 (Hbp2) (Listeria monocytogenes serovar 1/2a, UniProt Q7AP54); test: Equilibrium [59Fe]-Hn filter binding to purified Lmo2185
# T1 sequence (Q7AP54 29-569): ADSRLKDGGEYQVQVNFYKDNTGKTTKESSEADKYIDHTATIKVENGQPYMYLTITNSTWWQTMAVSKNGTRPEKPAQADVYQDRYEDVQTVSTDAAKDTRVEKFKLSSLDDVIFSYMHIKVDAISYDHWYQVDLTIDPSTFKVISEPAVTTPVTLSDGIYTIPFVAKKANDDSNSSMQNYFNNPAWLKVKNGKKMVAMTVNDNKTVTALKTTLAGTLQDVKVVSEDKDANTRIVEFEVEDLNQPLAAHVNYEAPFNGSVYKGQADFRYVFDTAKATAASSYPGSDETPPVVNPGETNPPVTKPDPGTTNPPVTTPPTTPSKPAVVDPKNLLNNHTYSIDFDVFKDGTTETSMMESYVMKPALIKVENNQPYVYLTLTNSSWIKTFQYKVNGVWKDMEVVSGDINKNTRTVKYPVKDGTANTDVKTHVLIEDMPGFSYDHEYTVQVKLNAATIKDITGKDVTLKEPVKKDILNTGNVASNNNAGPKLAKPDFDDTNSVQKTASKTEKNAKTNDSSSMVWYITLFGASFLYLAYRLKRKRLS
# Method in brief: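 His-tagged Hbp2 expressed in E. coli BL21 (1 mM IPTG), purified on Co-NTA and Sephacryl S-100, stripped of Hn by boiling in 0.5% SDS and acetone precipitation, then renatured in TBS pH 8.0. Protein at 30.6 pmol/mL, refolded 1 h at RT, mixed with [59Fe]-Hn (DMSO) for 30 min on ice. Filtered on cellulose acetate and gamma-counted. Triplicates, protein-free background subtracted, KD from bound-vs-total fit.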
# [9] = test system: L. monocytogenes EGD-e ΔsrtAB; test: [59Fe]-Hn uptake by cells, ΔsrtAB; type: cell-based, Listeria monocytogenes; settings: strain ΔsrtAB
# Method in brief: (§1)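 Cultures from overnight BHI (37°C) were passaged 1% into MOPS-L to stationary phase, then again to OD600 0.8–1. Cells were added to 37°C MOPS containing varying [59Fe]-Hn, filtered at 5 s and 1 min, washed with ice-cold 50 mM Tris, 0.05% Tween-20, pH 9, and gamma-counted. The 5 s counts were subtracted from 1 min counts to give rate. Triplicates were fitted to enzyme kinetics for KM and Vmax.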
# [10] = test system: L. monocytogenes EGD-e ΔsrtA; test: [59Fe]-Hn binding to whole cells, ΔsrtA; parameters: species or system Listeria monocytogenes; settings: strain ΔsrtA
# Method in brief: (§2)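 Bacteria were grown overnight in BHI at 37°C, then passaged twice (1%) in iron-deficient MOPS-L to OD600 0.6–0.8. Cells were exposed on ice for 1 min to [59Fe]-Hn (DMSO stock diluted in ice-cold MOPS-L). They were filtered (0.45 µm), washed with 50 mM Tris-HCl pH 9.0 plus 0.05% Tween-20, and gamma-counted. Filter-only counts were subtracted. Triplicates were fitted to a one-site-plus-background model for KD and capacity (pmol/10^9 cells).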
# [11] = test system: L. monocytogenes EGD-e Δhup (ΔhupDGC); test: [59Fe]-Hn binding to whole cells, Δhup; parameters: species or system Listeria monocytogenes
# [12] = test system: L. monocytogenes EGD-e ΔsrtB; test: [59Fe]-Hn binding to whole cells, ΔsrtB; parameters: species or system Listeria monocytogenes
# [13] = test system: L. monocytogenes EGD-e ΔsrtB; test: [59Fe]-Hn uptake by cells, ΔsrtB; type: cell-based, Listeria monocytogenes; settings: strain ΔsrtB
# Method in brief: as §1
# [14] = test system: L. monocytogenes EGD-e ΔsrtAB; test: [59Fe]-Hn binding to whole cells, ΔsrtAB; parameters: species or system Listeria monocytogenes; settings: strain ΔsrtAB
# Method in brief: as §2
# [15] = test system: L. monocytogenes EGD-e ΔsrtA; test: [59Fe]-Hn uptake by cells, ΔsrtA; type: cell-based, Listeria monocytogenes; settings: strain ΔsrtA
# Method in brief: as §1
smiles,measurement,setting,value
"c1ccc(-c2ccccn2)nc1 [BP, 2, 2’-bipyridyl]",effect on growth in BHI,"L. monocytogenes EGD-e [1]; 1 mM BP, wild type and mutant derivatives",inhibited growth
"CC(=O)N(O)CCC[C@@H]1NC(=O)CNC(=O)CNC(=O)CNC(=O)[C@H](CCCN(O)C(C)=O)NC(=O)[C@H](CCCN(O)C(C)=O)NC1=O.[Fe+3] [Fc, ferrichrome] (cyclo(GGG[Orn(N5-OH,N5-Ac)][Orn(N5-OH,N5-Ac)][Orn(N5-OH,N5-Ac)]))",Kd,"[2]; read-out: KD, listerial Fc acquisition, KD ≈ KM",~1 nM
same,Km,"[2]; read-out: KM, listerial Fc transport, KD ≈ KM",~1 nM
same,"Vmax of Fc transport, FhuDBGC",[2],22 pMol/10^9 cells/min
same,utilization as iron source in nutrition test,L. monocytogenes EGD-e [3],normally utilized
same,"Vmax of Fc transport, E. coli FhuA",E. coli FhuA,45 pMol/10^9 cells/min
"C=CC1=C(C)c2cc3[nH]c(cc4nc(cc5[nH]c(cc1n2)c(C)c5C=C)C(C)=C4CCC(=O)O)c(CCC(=O)O)c3C.[Fe+3] [Hn, haemin]",Transport Vmax,[4]; strain Δhup,7 pMol/10^9cells/min
same,fold lower uptake rate than wild type,[4]; ΔhupDBGC strain vs EGD-e,3 fold
same,concentration that stimulated growth in previous study,L. monocytogenes EGD-e [5],200 µM
same,Kd,L. monocytogenes EGD-e [6],~1 nM
same,effect on growth in BHI containing 1 mM BP,"L. monocytogenes EGD-e [1]; 0.2 mM Hn added (printed), EGD-e",returned to its original growth rate
same,Km,L. monocytogenes EGD-e [7]; strain EGD-e,1 nM and ~1 nM
same,Transport Vmax,L. monocytogenes EGD-e [7]; strain EGD-e,23 pMol/10^9cells/min
same,fold higher affinity of 6H-HupD than the most avid LmoFhuD binding interaction,HupD-6H (Lmo2431); relative to FhuD-FxB,5 fold
"C=CC1=C(C)c2cc3[nH]c(cc4nc(cc5[nH]c(cc1n2)c(C)c5CCC(=O)O)C(CCC(=O)O)=C4C)c(C)c3C=C [PPIX, protoporphyrin IX]",Kd,"FhuD-6H (Lmo1959); Binding Kd FhuD-6H, intrinsic fluorescence quenching, 3–5 trials, Kd ± SD",276 ± 32 nM
same,Kd,"FhuD-6H (Lmo1959); KD for 6H-FhuD, fluorescence spectroscopy",300 nM
same,Kd,HupD-6H (Lmo2431),1150 nM
same,fold lower affinity for LmoHupD than Hn,HupD-6H (Lmo2431); relative to Hn,40 fold
C=CC1=C(C)c2cc3[n-]c(cc4nc(cc5[n-]c(cc1n2)c(C)c5CCC(=O)O)C(CCC(=O)O)=C4C)c(C)c3C=C.[59Fe+3] [[^59Fe]-Hn],Km,"[4]; read-out: Transport Km, strain Δhup",1.1 ± 0.2 nM
same,Transport Vmax,[4]; strain Δhup,7.5 pMol/10^9cells/min and 7.5 ± 0.3 pMol/10^9cells/min
same,Vmax as percent of the wild type rate,[4]; ΔhupDGC vs EGD-e,27%
same,Kd,"[8]; read-out: Binding Kd, strain Δlmo2185 (Δhbp2)",11.4 ± 2.6 nM
same,Binding Cap.,[8]; strain Δlmo2185 (Δhbp2),30.1 ± 2.9 pMol/10^9cells
same,decrease of binding capacity,"[8]; Δhbp2 vs EGD-e, nanomolar range",80%
same,Kd,Lmo2185 (Hbp2),12 nM
same,Km,[9]; read-out: Transport Km,15.1 ± 6.4 nM
same,Transport Vmax,[9],5.6 ±1.3 pMol/10^9cells/min
same,Kd,L. monocytogenes EGD-e [6],2 nM and 2.4 nM
same,Binding Cap.,L. monocytogenes EGD-e [6],130 pMol/10^9cells and 129.5 ± 5.6 pMol/10^9cells
same,Kd,[10]; read-out: Binding Kd,2.3 ± 0.16 nM
same,Binding Cap.,[10],130 pMol/10^9cells and 129 ± 1.9 pMol/10^9cells
same,Kd,"[11]; read-out: Binding Kd, strain Δhup",2.5 ± 0.45 nM
same,Binding Cap.,[11]; strain Δhup,105 pMol/10^9cells and 105 ± 4.2 pMol/10^9cells
same,decrease of binding capacity,[11]; Δhup vs EGD-e,~ 20% and 20%
same,Kd,"[12]; read-out: Binding Kd, strain ΔsrtB",9.9 ± 1.3 nM
same,Binding Cap.,[12]; strain ΔsrtB,19 pMol/10^9cells and 18.7 ± 0.9 pMol/10^9cells
same,decrease of binding capacity,"[12]; ΔsrtB vs EGD-e, nanomolar range",80%
same,Km,[13]; read-out: Transport Km,7.1 ± 7.5 nM
same,Transport Vmax,[13],3.5 ± 1.6 pMol/10^9cells/min
same,Kd,[14]; read-out: Binding Kd,5.1 ± 3 nM
same,Binding Cap.,[14],9 pMol/10^9cells and 9 ± 1.5 pMol/10^9cells
same,Km,L. monocytogenes EGD-e [7]; strain EGD-e,1.2 ± 0.2 nM
same,Hup-dependent transport rate Vmax,"L. monocytogenes EGD-e [7]; residual accumulation in Δhup subtracted from wild-type, estimate",14 pMol/10^9 cells/min
same,"Vmax of uptake (text, unit without /min)",L. monocytogenes EGD-e [7]; strain EGD-e,23 pMol/10^9 cells
same,Transport Vmax,L. monocytogenes EGD-e [7]; strain EGD-e,22.2 ± 0.9 pMol/10^9cells/min
same,Km,[15]; read-out: Transport Km,1.4 ± 0.2 nM
same,Transport Vmax,[15],23.1 ± 0.6 pMol/10^9cells/min
